ChEMBL document CHEMBL3751707, “Silicon Incorporated Morpholine Antifungals: Design, Synthesis, and Biological Evaluation” (ACS Med Chem Lett, 2015)
≈ marks a conversion by molar mass, not a printed value.

What was measured:
Candida tropicalis [1] = assay: Antifungal activity against Candida tropicalis ATCC 750 after 24 to 36 hrs by broth microdilution method; assay type: functional, organism-based
How it was run: (§1)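 CLSI broth microdilution against yeasts (M27-A3) and filamentous fungi (M38-A2). Read-outs: IC50 (concentration giving 50% growth inhibition), MIC, and MFC (minimum fungicidal concentration), all in μg/mL. Assay done twice in triplicate.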

Candida tropicalis [2] = assay: Antifungal activity against Candida tropicalis ATCC 750 after 72 hrs by broth microdilution method; assay type: functional; conditions: ATCC 750, 72 h; how it was run: as §1
Candida albicans [3] = assay: Antifungal activity against Candida albicans ATCC 10231 after 24 to 36 hrs by broth microdilution method; assay type: functional, organism-based; how it was run: as §1
Aspergillus niger [4] = assay: Antifungal activity against Aspergillus niger ATCC 10578 after 48 hrs by broth microdilution method; assay type: functional, organism-based; conditions: ATCC 10578, 48 h; how it was run: as §1
Aspergillus niger [5] = assay: Antifungal activity against Aspergillus niger ATCC 10578 after 72 hrs by broth microdilution method; assay type: functional; conditions: ATCC 10578, 72 h; how it was run: as §1
Candida albicans [6] = assay: Antifungal activity against Candida albicans ATCC 24433 after 72 hrs by broth microdilution method; assay type: functional; conditions: ATCC 24433, 72 h; how it was run: as §1
Nakaseomyces glabratus [7] = assay: Antifungal activity against Candida glabrata NCYC 388 after 72 hrs by broth microdilution method; assay type: functional; conditions: NCYC 388, 72 h; how it was run: as §1
Cryptococcus neoformans [8] = assay: Antifungal activity against Cryptococcus neoformans ATCC 34664 after 24 to 36 hrs by broth microdilution method; assay type: functional, organism-based; how it was run: as §1
Candida albicans [9] = assay: Antifungal activity against Candida albicans ATCC 24433 after 24 to 36 hrs by broth microdilution method; assay type: functional, organism-based; how it was run: as §1
Nakaseomyces glabratus [10] = assay: Antifungal activity against Candida glabrata NCYC 388 after 24 to 36 hrs by broth microdilution method; assay type: functional, organism-based; how it was run: as §1
Candida albicans [11] = assay: Antifungal activity against Candida albicans ATCC 10231 after 72 hrs by broth microdilution method; assay type: functional; conditions: ATCC 10231, 72 h; how it was run: as §1
Cryptococcus neoformans [12] = assay: Antifungal activity against Cryptococcus neoformans ATCC 34664 after 72 hrs by broth microdilution method; assay type: functional; conditions: ATCC 34664, 72 h; how it was run: as §1
[13] = Toxicity in human RBC assessed as hemolysis upto 128 ug/ml; assay type: cell-based; conditions: erythrocyte
[14] = Metabolic stability in human liver microsomes after 30 mins by LC-MS/MS analysis; assay type: ADME; conditions: read-out: Stability
How it was run: (§2)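 Test compounds were incubated 30 min with liver microsomes (human or mouse, per line), and values are reported as % metabolic stability after 30 min.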

[15] = Metabolic stability in mouse liver microsomes after 30 mins by LC-MS/MS analysis; assay type: ADME; conditions: read-out: Stability; how it was run: as §2
[16] = Toxicity in human RBC assessed as partial hemolysis at 256 ug/ml; assay type: cell-based; conditions: erythrocyte

Structure (SMILES) | IC50 (Candida tropicalis [1]) [µg/mL] | MIC (Candida tropicalis [1]) [µg/mL] | IC50 (Candida albicans [3]) [µg/mL] | MIC (Candida albicans [3]) [µg/mL] | IC50 (Aspergillus niger [4]) [µg/mL] | MIC (Aspergillus niger [4]) [µg/mL] | IC50 (Cryptococcus neoformans [8]) [µg/mL] | MIC (Cryptococcus neoformans [8]) [µg/mL] | IC50 (Candida albicans [9]) [µg/mL] | MIC (Candida albicans [9]) [µg/mL] | IC50 (Nakaseomyces glabratus [10]) [µg/mL] | MIC (Nakaseomyces glabratus [10]) [µg/mL] | MFC (Candida tropicalis [2]) [µg/mL] | MFC (Aspergillus niger [5]) [µg/mL] | MFC (Candida albicans [6]) [µg/mL] | MFC (Nakaseomyces glabratus [7]) [µg/mL] | MFC (Candida albicans [11]) [µg/mL] | MFC (Cryptococcus neoformans [12]) [µg/mL] | other results
CCC(C)(C)c1ccc(CC(C)CN2CC[Si](C)(C)CC2)cc1 (stereo not drawn) | 13.8 (≈ 41.6 µM) | 64 (≈ 193 µM) | 0.28 (≈ 0.844 µM) | 0.5 (≈ 1.51 µM) | 0.16 (≈ 0.482 µM) | 0.5 (≈ 1.51 µM) | 1.4 (≈ 4.22 µM) | 2 (≈ 6.03 µM) | 1.68 (≈ 5.07 µM) | 4 (≈ 12.1 µM) | 1.47 (≈ 4.43 µM) | 4 (≈ 12.1 µM) | 256 (≈ 772 µM) | 64 (≈ 193 µM) | 16 (≈ 48.2 µM) | 4 (≈ 12.1 µM) | 64 (≈ 193 µM) | 4 (≈ 12.1 µM) | –
CC(Cc1ccc(C(C)(C)C)cc1)C(=O)N1CC[Si](C)(C)CC1 (stereo not drawn) | – | ≥ 256 | – | ≥ 256 | – | ≥ 256 | – | ≥ 256 | – | ≥ 256 | – | ≥ 256 | ≥ 256 | ≥ 256 | ≥ 256 | ≥ 256 | ≥ 256 | ≥ 256 | –
CC(Cc1ccc([Si](C)(C)C)cc1)CN1CC[Si](C)(C)CC1 (stereo not drawn) | 44.8 (≈ 134 µM) | 64 (≈ 192 µM) | 0.45 (≈ 1.35 µM) | 1 (≈ 3 µM) | 0.5 (≈ 1.5 µM) | 2 (≈ 5.99 µM) | 1.98 (≈ 5.93 µM) | 8 (≈ 24 µM) | 1.25 (≈ 3.75 µM) | 4 (≈ 12 µM) | 1.75 (≈ 5.24 µM) | 8 (≈ 24 µM) | > 256 | > 256 | 8 (≈ 24 µM) | 16 (≈ 48 µM) | 4 (≈ 12 µM) | 64 (≈ 192 µM) | Activity [13]: Non-toxic; remaining at 0.5 h [14]: 44.5%; remaining at 0.5 h [15]: 17.3%
CC(Cc1ccc([Si](C)(C)C)cc1)CN1CCC(O)CC1 (stereo not drawn) | 0.198 (≈ 0.648 µM) | 4 (≈ 13.1 µM) | 0.19 (≈ 0.622 µM) | 0.25 (≈ 0.818 µM) | 0.25 (≈ 0.818 µM) | 0.5 (≈ 1.64 µM) | 0.93 (≈ 3.04 µM) | 2 (≈ 6.55 µM) | 0.396 (≈ 1.3 µM) | 1 (≈ 3.27 µM) | 0.196 (≈ 0.641 µM) | 0.5 (≈ 1.64 µM) | 256 (≈ 838 µM) | 256 (≈ 838 µM) | 2 (≈ 6.55 µM) | 8 (≈ 26.2 µM) | 4 (≈ 13.1 µM) | 16 (≈ 52.4 µM) | Activity [13]: Non-toxic; Activity [16]: Toxic

The next lines start with results.

IC50 (Candida tropicalis [1]) [µg/mL] | MIC (Candida tropicalis [1]) [µg/mL] | IC50 (Candida albicans [3]) [µg/mL] | MIC (Candida albicans [3]) [µg/mL] | IC50 (Aspergillus niger [4]) [µg/mL] | MIC (Aspergillus niger [4]) [µg/mL] | IC50 (Cryptococcus neoformans [8]) [µg/mL] | MIC (Cryptococcus neoformans [8]) [µg/mL] | IC50 (Candida albicans [9]) [µg/mL] | MIC (Candida albicans [9]) [µg/mL] | IC50 (Nakaseomyces glabratus [10]) [µg/mL] | MIC (Nakaseomyces glabratus [10]) [µg/mL] | Structure (SMILES) | MFC (Candida tropicalis [2]) [µg/mL] | MFC (Aspergillus niger [5]) [µg/mL] | MFC (Candida albicans [6]) [µg/mL] | MFC (Nakaseomyces glabratus [7]) [µg/mL] | MFC (Candida albicans [11]) [µg/mL] | MFC (Cryptococcus neoformans [12]) [µg/mL] | other results
– | ≥ 256 | – | ≥ 256 | – | ≥ 256 | – | ≥ 256 | – | ≥ 256 | – | ≥ 256 | CC(Cc1ccc([Si](C)(C)C)cc1)CN1CCS(=O)(=O)CC1 (stereo not drawn) | ≥ 256 | ≥ 256 | ≥ 256 | ≥ 256 | ≥ 256 | ≥ 256 | –
4.85 (≈ 17.5 µM) | 16 (≈ 57.7 µM) | 0.57 (≈ 2.05 µM) | 2 (≈ 7.21 µM) | 64 (≈ 231 µM) | 256 (≈ 922 µM) | 1.5 (≈ 5.4 µM) | 4 (≈ 14.4 µM) | 3.75 (≈ 13.5 µM) | 8 (≈ 28.8 µM) | 1.85 (≈ 6.67 µM) | 4 (≈ 14.4 µM) | CCN(CC)CC(C)Cc1ccc([Si](C)(C)C)cc1 (stereo not drawn) | 256 (≈ 922 µM) | > 256 | 32 (≈ 115 µM) | > 256 | 4 (≈ 14.4 µM) | 32 (≈ 115 µM) | –
– | ≥ 256 | – | ≥ 256 | – | ≥ 256 | – | ≥ 256 | – | ≥ 256 | – | ≥ 256 | CC(Cc1ccc(C(C)(C)C)cc1)C(=O)NC[Si](C)(C)c1ccccc1 (stereo not drawn) | ≥ 256 | ≥ 256 | ≥ 256 | ≥ 256 | ≥ 256 | ≥ 256 | –
0.5 (≈ 1.72 µM) | 8 (≈ 27.4 µM) | 0.26 (≈ 0.892 µM) | 0.5 (≈ 1.72 µM) | 106 (≈ 363 µM) | 128 (≈ 439 µM) | 0.125 (≈ 0.429 µM) | 0.5 (≈ 1.72 µM) | 0.74 (≈ 2.54 µM) | 1 (≈ 3.43 µM) | 0.144 (≈ 0.494 µM) | 0.5 (≈ 1.72 µM) | CC(Cc1ccc([Si](C)(C)C)cc1)CN1CCOCC1 (stereo not drawn) | 16 (≈ 54.9 µM) | > 256 | 8 (≈ 27.4 µM) | 16 (≈ 54.9 µM) | 8 (≈ 27.4 µM) | 2 (≈ 6.86 µM) | remaining at 0.5 h [14]: 26%; remaining at 0.5 h [15]: 5.1%
